An excerpt weighted towards active compounds, which were near 1.6% of everything screened.
HSV replic up = HSV replication enhancement; maximum fold increase; actives 0.005% (n = 220,000); AID 1956; HSV replication augmentation in cells, fold increase; in the data active = maximum fold increase above about 1.5; inconclusive = no clear call, values can overlap the other calls; tested in PC3 cells
PHOSPHO1 block = PHOSPHO1 (human) inhibition. Q8TCT1. recombinant PHOSPHO1, absorbance phosphatase assay. inhibition, % at 13.3 µM. actives 1.1% (n = 290,000). AID 1565; in the data active = inhibition above about 60%
Target sequence (Q8TCT1 whole entry, looked up): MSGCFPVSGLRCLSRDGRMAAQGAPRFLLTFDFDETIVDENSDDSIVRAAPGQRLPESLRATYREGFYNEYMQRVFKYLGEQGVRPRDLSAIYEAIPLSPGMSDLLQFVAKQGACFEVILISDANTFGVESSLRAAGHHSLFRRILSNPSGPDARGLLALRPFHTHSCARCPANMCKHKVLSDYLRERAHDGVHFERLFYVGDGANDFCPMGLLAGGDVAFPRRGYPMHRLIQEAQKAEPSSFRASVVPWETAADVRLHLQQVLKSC
PKD1 inh = PKD1 (human) kinase inhibition; PKD1 kinase fluorescence polarization assay; Q15139; inhibition, % (test concentration not listed); actives 0.056% (n = 200,000); in the data active = inhibition above about 50%
ABCB1 block = human ABCB1 inhibition, ABCG2 as counter-screen; P08183; CCRF-Adr cells, JC-1 efflux, flow cytometry; inhibition, % at 6.6 µM; actives 0.067% (n = 190,000); AID 1326; in the data active = inhibition above about 40%;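 note: 0% = vehicle and 100% = reference inhibitor; higher value means more JC-1 retained so stronger ABCB1 efflux block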
NCF1 inh = inhibitors of human p47phox binding. p47phox/p22phox peptide binding, fluorescence polarization, 2 h. inhibition, % at 24.7 µM. actives 0.53% (n = 220,000);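 active = inhibition above about 30%, limit read from the data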;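 note: 0% = p47phox with labelled peptide and 100% = labelled peptide alone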
Target sequence (P14598 whole entry, looked up): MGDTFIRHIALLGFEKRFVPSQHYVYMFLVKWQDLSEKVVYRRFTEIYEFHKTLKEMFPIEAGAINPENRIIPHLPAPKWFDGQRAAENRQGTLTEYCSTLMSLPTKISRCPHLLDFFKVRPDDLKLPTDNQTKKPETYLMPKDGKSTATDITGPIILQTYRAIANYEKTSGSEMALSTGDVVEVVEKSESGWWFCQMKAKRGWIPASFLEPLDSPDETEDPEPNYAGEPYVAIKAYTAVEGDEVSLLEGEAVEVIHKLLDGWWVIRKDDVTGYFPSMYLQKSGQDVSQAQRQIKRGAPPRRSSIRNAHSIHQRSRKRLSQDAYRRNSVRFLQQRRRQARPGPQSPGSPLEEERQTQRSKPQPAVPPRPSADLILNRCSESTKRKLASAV
ABCG2 block = blocks JC-1 efflux by human ABCG2 transporter | AID 1325 | IgMXP3 cells, flow cytometry | Q9UNQ0 | actives 0.1% (n = 190,000) | inhibition, % at 6.6 µM;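 active = inhibition above 80%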;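 note: 0% = DMSO and 100% = nicardipine control wells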
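System: two drug-resistant human cell lines, ABCG2 and ABCB1; controls: nicardipine high and DMSO low controls; times: 10 min exposure at 25 °C with rotation, no wash; detection: flow cytometry of retained JC-1 fluorescence; read-out basis: percent efflux inhibition, scaled nicardipine 100% to DMSO 0%; doses: one concentration, 6.6 µM final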
ABCB1 single pt = inhibits human ABCB1 efflux, confirmed at single point; shares compounds with ABCG2 block; CCRF-Adr cells, JC-1 efflux, flow cytometry; inhibition, % at 6.6 µM; actives 7% (n = 270);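 active = inhibition of pump activity above 50%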;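 note: 0% = DMSO and 100% = nicardipine full pump inhibition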
ABCG2 confirm = inhibits human ABCG2 efflux, confirmed at single point | IgMXP3 cells, JC-1 efflux, flow cytometry | AID 1453 | inhibition, % at 6.6 µM | actives 6% (n = 270) | shares compounds with ABCG2 block;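 active = inhibition above 50%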;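 note: 0% = DMSO wells and 100% = nicardipine pump inhibitor wells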
IgMXP3 fluor = compound fluoresces at 488/530 nm in IgMXP3 cells | shares compounds with ABCG2 block | compound autofluorescence 488/530 nm, flow; active compounds read high | fluorescence at 6.6 µM | actives 30% (n = 270);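 active = fluorescence in ABCG2-expressing cells above the plate's control-well mean plus 3 SD, cut at about 15 in these data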;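 note: median cell fluorescence with compound minus that of DMSO-treated control cells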
CCRF autofluor = counter-screen for ABCB1 inhibitors: compound fluorescence in CCRF-Adr cells; shares compounds with ABCG2 block; compound autofluorescence 488/530 nm, flow cytometry; active compounds read high; fluorescence at 6.6 µM; actives 30% (n = 270); AID 1483;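 active = fluorescence beyond the plate control mean plus 3 SD, with a fluorescence-to-maximum score over 2, cut at about 25 in these data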
* hit, by the source's call.

What do the screens show for `COc1ccc(N2CCN(C(=O)C3CCC(Cn4c(=S)[nH]c5ccccc5c4=O)CC3)CC2)cc1` (stereo not drawn)?
HSV replic up: inactive; PHOSPHO1 block: -14; PKD1 inh: -10; ABCB1 block: 41*; NCF1 inh: -19; ABCG2 block: 34; ABCB1 single pt: 34; ABCG2 confirm: 23; IgMXP3 fluor: 2.1; CCRF autofluor: 9.5

What do the screens show for `CC(=O)O[C@H]1C[C@@]2(C)[C@@H](C[C@@H](O)[C@H]3[C@@]4(C)CC[C@@H](O)[C@@H](C)C4CC[C@@]32C)/C1=C(\CCC=C(C)C)C(=O)O` (stereo partly drawn)?
HSV replic up: inactive; PHOSPHO1 block: -1; PKD1 inh: -10; ABCB1 block: 0; NCF1 inh: -11; ABCG2 block: -1

What do the screens show for `Cc1c(C(=O)Nc2cccc(Cl)c2)c2ccccn2c1CCc1ccncc1`?
HSV replic up: inactive; PHOSPHO1 block: -21; PKD1 inh: -3; ABCB1 block: 66*; NCF1 inh: -32; ABCG2 block: 99*; ABCB1 single pt: 56*; ABCG2 confirm: 42; IgMXP3 fluor: -1.5; CCRF autofluor: -3.7

How did CC(=O)c1c(C)[nH]c(C(=O)Nc2cccc(C)n2)c1C do in these assays?
PHOSPHO1 block: 33

Results for CCN(CC)c1ccc(/C=c2/sc3nnc(-c4ccccc4C)n3c2=O)cc1 ?
HSV replic up: inactive; PHOSPHO1 block: 23; PKD1 inh: 15; ABCB1 block: 77*; NCF1 inh: -192; ABCG2 block: 64; ABCB1 single pt: 25; ABCG2 confirm: 13; IgMXP3 fluor: 139*; CCRF autofluor: 249*

What do the screens show for `Cc1ccc(CC(=O)Nc2ccc(C(=O)N3CCOCC3)cc2)cc1`?
PHOSPHO1 block: 27

How did CCC(=O)Nc1nnc(SCC(=O)NCC2CCCO2)s1 (stereo not drawn) do in these assays?
PHOSPHO1 block: 10

What do the screens show for `Cc1cc(C)c(C#N)c(SCc2ccccc2[N+](=O)[O-])n1`?
HSV replic up: inactive; PHOSPHO1 block: -2; PKD1 inh: -4; ABCB1 block: 7; NCF1 inh: -5; ABCG2 block: 101*; ABCB1 single pt: 6; ABCG2 confirm: 48; IgMXP3 fluor: -1.1; CCRF autofluor: -2

Results for Cc1ccc(-c2csc3nc(SCC(=O)N(C)C)n(Cc4ccccc4)c(=O)c23)cc1 ?
HSV replic up: inactive; PHOSPHO1 block: 4; PKD1 inh: -1; ABCB1 block: 28; NCF1 inh: -10; ABCG2 block: 121*; ABCB1 single pt: 18; ABCG2 confirm: 20; IgMXP3 fluor: -0.44; CCRF autofluor: -0.99

What do the screens show for `Cc1cc(C)cc(OCCNC(=O)c2cc(S(=O)(=O)N3CCOCC3)ccc2F)c1`?
PHOSPHO1 block: 0

What do the screens show for `CCc1ccc(NC(=O)NCc2cccnc2)cc1`?
PHOSPHO1 block: 6

Results for O=[N+]([O-])c1cc(Cl)ccc1NCCNS(=O)(=O)c1ccccc1 ?
HSV replic up: inactive; PHOSPHO1 block: -5; PKD1 inh: -3; ABCB1 block: 3; NCF1 inh: -35; ABCG2 block: 119*; ABCB1 single pt: 7; ABCG2 confirm: 18; IgMXP3 fluor: 2.3; CCRF autofluor: 32*

How did CCCCCn1c(CN2CCN(Cc3ccccc3)CC2)nc2c1c(=O)n(C)c(=O)n2C do in these assays?
HSV replic up: inactive; PHOSPHO1 block: -1; PKD1 inh: -4; ABCB1 block: 57*; NCF1 inh: -12; ABCG2 block: 28; ABCB1 single pt: 23; ABCG2 confirm: 14; IgMXP3 fluor: 0.81; CCRF autofluor: -2.4

What do the screens show for `O=[N+]([O-])c1ccc(Nc2nc(Cl)nc(NCCO)n2)cc1`?
HSV replic up: inactive; PHOSPHO1 block: 7; PKD1 inh: -2; ABCB1 block: 2; NCF1 inh: -16; ABCG2 block: 66; ABCB1 single pt: 2; ABCG2 confirm: 55*; IgMXP3 fluor: -2.2; CCRF autofluor: -5

Results for CC(C)n1c(O)c(N=NC(=O)Cn2ccc(C(F)(F)F)n2)c2ccccc21 ?
HSV replic up: inactive; PHOSPHO1 block: -21; PKD1 inh: -3; ABCB1 block: 1; NCF1 inh: -8; ABCG2 block: 89*; ABCB1 single pt: 16; ABCG2 confirm: 17; IgMXP3 fluor: 2.9; CCRF autofluor: 28*

What do the screens show for `CCOC(=O)c1cc(C#N)c(SCc2cccc3ccccc23)nc1C`?
HSV replic up: inactive; PHOSPHO1 block: 2; PKD1 inh: -3; ABCB1 block: -1; NCF1 inh: -40; ABCG2 block: 0

Results for CCCCCCCSc1nnc(N)s1 ?
HSV replic up: inactive; PHOSPHO1 block: 43; NCF1 inh: -4

Results for COc1ccc([N+](=O)[O-])cc1NC(=O)C(C)Sc1ccc(C)cc1 (stereo not drawn) ?
HSV replic up: inactive; PHOSPHO1 block: 6; PKD1 inh: 0; ABCB1 block: 2; NCF1 inh: -2; ABCG2 block: 82*; ABCB1 single pt: 5; ABCG2 confirm: 35; IgMXP3 fluor: 3.6; CCRF autofluor: 3.8

How did COc1ccc(CNc2nc(-c3cccnc3)nn2C(=O)c2cccs2)cc1 do in these assays?
PHOSPHO1 block: 2; PKD1 inh: -3; ABCB1 block: 6; NCF1 inh: -16; ABCG2 block: 88*; ABCB1 single pt: 11; ABCG2 confirm: 35; IgMXP3 fluor: -0.74; CCRF autofluor: 0.01
